Screening data from PubChem BioAssay.
VIM-2 inh = inhibitors of Pseudomonas aeruginosa VIM-2 metallo-beta-lactamase; purified VIM-2, nitrocefin hydrolysis, epi-absorbance fluorescence; inhibition, % at 5.6 µM; 0.89% of 290,000 active;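 active = inhibition above the mean of all tested compounds plus 3 SD, cutoff set per screening run, cut at about 7.5% in these data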;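 also: red hydrolysis product quenches plate fluorescence so inhibitors raise well fluorescence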
DNA FID counter = fluorescent intercalator displacement, NS3 helicase counter-screen. 0.17% of 290,000 active. inhibition, % at 7.9 µM. DNA fluorescent intercalator displacement, fluorescence. AID 1845; in the data active = inhibition above about 37%;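 also: higher means more ethidium bromide displaced from hairpin DNA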
IMP-1 inhibitor = blocks Pseudomonas aeruginosa IMP-1 metallo-beta-lactamase | inhibition, % at 5.6 µM | 0.45% of 290,000 active | purified IMP-1, nitrocefin hydrolysis, epi-absorbance fluorescence;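 active = inhibition above the mean plus 3 SD of all compounds in the same screening run, cut at about 4.5% in these data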
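System: purified IMP-1 / Input: IMP-1 dispensed at 0.2 nM / Medium: 50 mM HEPES pH 7.1, 50 µM ZnSO4, 0.05% Brij 35 / Timing: 15 min enzyme–compound preincubation, then 25 min nitrocefin reaction, 25 °C / Technique: plate fluorescence quenching by hydrolysis product, ex 480/em 530 nm / Repeats: singlicate testing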
HCV NS3 hel inh = inhibitors of Hepatitis C virus NS3 helicase | 0.56% of 290,000 active | AID 1800 | inhibition, % at 10.9 µM | NS3 helicase DNA unwinding, Cy5 molecular beacon fluorescence;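 active = inhibition above the mean of all tested compounds plus 3 SD, set per campaign, cut at about 35% in these data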
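test system = hepatitis C virus NS3 helicase domain fragment enzyme | reagent = annealed dual-labelled DNA beacon duplex, ATP-started | times = 1 h at 25 °C | detection = Cy5 fluorescence, 0 and 60 min reads | read-out basis = percent inhibition from t60/t0 fluorescence ratio | control set = DMSO and thioflavine S | replication = one well per compound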
A number is an active result; - = inactive. In the library only some 1.9% were active in any assay of this set; here they are far more common.

SMILES	VIM-2 inh	DNA FID counter	IMP-1 inhibitor	HCV NS3 hel inh
CN(C)CCCN(Cc1cc2cc3c(cc2[nH]c1=O)OCO3)C(=S)Nc1ccccc1	-	47	-	-
O=C1CNC(=O)/C(=C/c2ccco2)N1	-	-	-	-
Cc1c(O)c(CN(C)C)cc2c1oc(=O)c1ccccc12	11	-	-	-
C/C(=C\C=C(C#N)C#N)c1cc(C#N)c(N)o1	-	-	-	-
O=C(Nc1nn[nH]n1)c1cccc([N+](=O)[O-])c1	-	-	-	-
COc1ccc(C2N(C(=O)CN3CCCC3)CCCN2S(=O)(=O)c2ccccc2)cc1 (configuration not stated)	-	-	-	-
Cc1ccc(N2CC(C)Cn3c2nc2c3c(=O)[nH]c(=O)n2C)cc1C (configuration not stated)	8.7	-	-	-
CCOC(=O)c1c(C)c(C(=O)NCc2ccc3c(c2)OCO3)c(C)n1CC	-	-	-	-
CC(=O)Nc1c(O)nc(SCC(=O)Nc2c(C)cccc2C)[nH]c1=O	-	-	7.3	-
CCOC(=O)/C(=C/C=C1\Sc2cc(OCC)c(OCC)cc2N1CC)C(C)=O	-	-	6.2	-
Cc1cccc(-n2c(-c3ccoc3C)n[nH]c2=S)c1	9.1	-	-	-
C=CCN=C(NC#N)SCC(=O)NC(C)(C)C	-	-	5.4	-
c1cn2cc(CSC3CCCCC3)nc2s1	9.1	-	-	-
Cc1ccccc1-n1c(-c2ccoc2C)n[nH]c1=S	8.6	-	-	-
O=C(COC(=O)CCC(=O)c1cccs1)NC(=O)c1ccc(OC(F)F)cc1	-	-	4.8	-
COC(=O)c1c(C)oc2c1cc(NS(=O)(=O)c1ccc(C(=O)O)cc1)c1ccccc12	-	-	7.3	-
CCOc1ccc(N2C(=O)S/C(=C\c3ccc(O)c(OCC)c3)C2=O)cc1	-	-	-	-
CCc1nc2sc3c(c2c(=S)[nH]1)CC(C)(C)OC3	-	-	-	-
Cn1nc(-c2ccc(C(=O)NCC3CCCO3)cc2)c2ccccc2c1=O (configuration not stated)	-	-	-	-
Cc1nn(CC(=O)N2CCN(c3ccccn3)CC2)c(=O)c2cc3sccc3n12	-	-	-	-
Cc1cc(C)c2c(n1)sc1c(N3CCN(CCO)CC3)ncnc12	12	-	-	-
O=C(Nc1cccc(C(F)(F)F)c1)C(=O)N1CCCCC1	-	-	-	-
Cc1ccc(NC(=O)Cn2cncc2-c2ccc([N+](=O)[O-])cc2)cc1C	-	-	12	-
O=S(=O)(c1ccc(-c2ccon2)s1)N1CCN(c2ccccn2)CC1	-	-	79	-
CCN(CC)CC1CCCCN1CC(=O)N1c2ccccc2C(=O)Nc2cccnc21 (configuration not stated)	-	-	-	-
SMILES	VIM-2 inh	DNA FID counter	IMP-1 inhibitor	HCV NS3 hel inh
COc1ccc(CCNC(=O)CN(c2cccc([N+](=O)[O-])c2)S(C)(=O)=O)cc1OC	-	-	-	-
CC1CN(S(=O)(=O)c2cccc(C(=O)OCc3cc(=O)oc4cc(O)ccc34)c2)CC(C)O1 (configuration not stated)	-	-	-	-
CCN(CC)CCCNC(=O)c1ccc(Cl)c(S(=O)(=O)Nc2ccccc2OC)c1	-	-	-	-
COc1ccc(NC(=O)C(CC(=O)O)Cc2ccc(Cl)cc2)cc1 (configuration not stated)	-	-	-	-
O=C(O)C1=C(C(=O)Nc2cccc(C(F)(F)F)c2)CCCC1	-	-	18	-
CC(O)c1nc2ccccc2n1CCCCOc1ccccc1 (configuration not stated)	-	-	37.6	-
CCOC(=O)N1CCN(S(=O)(=O)c2ccc(C(=O)Nc3sc4c(c3C(N)=O)CC(C)(C)NC4(C)C)cc2)CC1	-	41	-	-
S=c1[nH]nc(CSCc2ccccc2Cl)n1C1CCCCC1	-	-	-	-
Cn1c(=O)c(N)c2c3c(c(Br)ccc31)C(=O)c1ccccc1-2	8.4	-	-	-
Cc1cccn2c(=O)c3cc(C(=O)NCCc4ccccc4)sc3nc12	-	-	-	-
NC(=O)c1ccc(Cl)c2ccccc12	-	-	15	-
CCOC(=O)c1c(N)sc2c1CCSC2	-	-	14	-
CCCCn1c(N)c(Sc2ccccc2)c(=O)[nH]c1=O	-	-	5.0	-
Cc1c(C)c2c(OCC(=O)N[C@@H](CC(C)C)C(=O)O)cc3c(c2oc1=O)CCC(C)(C)O3	-	-	-	-
C#CCOCCOCCOCCNc1nc(N2CCN(C(=O)[C@H](CCCCN)n3cc([C@@H](N)C(C)CC)nn3)CC2)nc(N2CCN(C(=O)[C@H](Cc3ccc(O)cc3)n3cc([C@@H](N)CC(C)C)nn3)CC2)n1 (some centres not stated)	-	49.1	-	-
O=C1C(=O)N(Cc2cccnc2)C(c2cccc([N+](=O)[O-])c2)/C1=C(/O)c1ccc2c(c1)OCO2 (configuration not stated)	-	-	-	-
Cn1c2ccc(Cl)cc2c2nc3ccccc3nc21	-	-	-	-
COc1ccc(Cn2c(-c3ccc(OC)cc3)n[nH]c2=S)cc1	10.5	-	-	-
c1ccc(CNc2nc(N3CCN(Cc4ccccc4)CC3)nc3ccccc23)cc1	-	-	-	-
COc1ccc(Br)cc1/C=N/N1C(=O)CSC1=S	-	-	17.4	-
CC1(C)Cc2c(sc(NC(=O)c3ccc(C(=O)c4ccccc4)cc3)c2C(N)=O)C(C)(C)N1	-	37	-	-
CCN1CCN(CCCNC(=O)C2CCN(c3nnc(-n4cccc4)s3)CC2)CC1	-	-	-	-
Oc1c(Cl)cc(Cl)cc1CNc1ccc(Br)cn1	-	-	6.1	-
Cc1ccc(NC(=O)N2CCc3ccccc3C2)c(C)c1	-	-	-	-
CCN1C(=NCCc2c[nH]c3ccccc23)N[C@@H](c2ccccc2)[C@H](C(=O)OC)[C@H]1C	-	-	-	-
SMILES	VIM-2 inh	DNA FID counter	IMP-1 inhibitor	HCV NS3 hel inh
CCCCN(CCCC)CCNC(=O)CSCc1ccc(C)cc1	-	-	-	-
CCCC1=C(C(=O)OCC)C(c2cccs2)n2ncnc2N1 (configuration not stated)	-	-	-	-
CC(SCc1ccc(C(=O)O)o1)c1ccc(C(=O)O)o1 (configuration not stated)	-	-	-	-
CCn1c(=O)c2sccc2n2c(CCCC(=O)NC3CCN(Cc4ccccc4)CC3)nnc12	8.0	-	-	-
Cc1ccccc1NC1=C(Cl)C(=O)N(C2CCCCC2)C1=O	-	-	8.2	-
C=C(C(=O)O)C(CCCCCC)C(=O)O (configuration not stated)	-	-	13.7	-
CCc1ccccc1Nc1nc(-c2cccnc2)cs1	-	-	-	-
CC1=NN(c2ccccc2)C(=O)/C1=C\c1c(C)[nH]n(-c2ccccc2)c1=O	-	-	-	-
CCOC(=O)COc1ccc(S(=O)(=O)Nc2ccc3c(c2)OCO3)cc1	-	48	-	-
NC(=O)c1ncc(C(F)(F)F)cc1Oc1cccnc1	-	-	-	-
CCN(CC)S(=O)(=O)c1ccc(N2CCc3cc(OC)c(OC)cc3C2)nc1	-	-	-	-
CC(C)CC(=O)Nc1cccc2c1C(=O)N(c1ccccc1)C2=O	-	-	7.5	-
COc1cc(/C=N\NC(=O)c2ccc(C)nc2)ccc1OC(=O)c1ccc2c(c1)OCO2	-	-	-	-
CC1=NNC(=O)C1Cc1ccc(F)cc1 (configuration not stated)	8.4	-	-	-
